The source made the active and inactive calls. No cut-off for these calls is given here.
Assays:
Enterococcus [1] = assay: Antibacterial activity against vancomycin-resistant Enterococcus; assay type: functional
Summary of the method: (§1)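 Values were set in μM and converted to μg/mL for presentation. Amikacin, ampicillin and ofloxacin served as positive controls.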

[2] = Antifungal activity against fluconazole/itraconazole/voriconazole-resistant Candida albicans ATCC 90819; assay type: functional
Enterobacter cloacae = assay: Antibacterial activity against Enterobacter cloacae ATCC 13047; assay type: functional; details: subsp. cloacae ATCC 13047
[3] = Antifungal activity against fluconazole/itraconazole/voriconazole-resistant Candida albicans ATCC 1237; assay type: functional
[4] = Antifungal activity against fluconazole/itraconazole/voriconazole-susceptible Candida albicans ATCC 2310; assay type: functional
[5] = Antifungal activity against fluconazole/itraconazole/voriconazole-resistant Candida albicans ATCC 10231; assay type: functional
[6] = Antifungal activity against fluconazole/itraconazole/voriconazole-susceptible Candida albicans ATCC 2876; assay type: functional
Staphylococcus aureus [7] = assay: Ratio of MIC for methicillin-resistant Staphylococcus aureus after and before 15 serial passages at 0.5 times MIC; assay type: functional
Summary of the method: (§2)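 Multi-step resistance selection with serial sub-culture of bacteria at sub-inhibitory compound concentrations for 15 passages. MIC was redetermined after each passage to follow any increase over the starting value. Amikacin was run in parallel as reference.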

[8] = Cytotoxicity against human A549 cells assessed as reduction in cell survival; assay type: toxicity, cell-based
Acinetobacter baumannii = assay: Antibacterial activity against Acinetobacter baumannii ATCC 19606; assay type: functional
Staphylococcus aureus [9] = assay: Antibacterial activity against methicillin-resistant Staphylococcus aureus; assay type: functional; summary of the method: as §1
[10] = tested on: Mycolicibacterium smegmatis; assay: Antimycobacterial activity against Mycobacterium smegmatis MC2 155; assay type: functional; details: str. MC2 155; summary of the method: as §1
[11] = Cytotoxicity against human BEAS2B cells assessed as reduction in cell survival; assay type: toxicity, cell-based; details: beas-2b
Escherichia coli = assay: Antibacterial activity against Escherichia coli MC1061; assay type: functional; summary of the method: as §1
Listeria monocytogenes [12] = assay: Ratio of MIC for Listeria monocytogenes ATCC 19115 after and before 15 serial passages at 0.5 times MIC; assay type: functional; summary of the method: as §2
Pseudomonas aeruginosa [13] = assay: Antibacterial activity against Pseudomonas aeruginosa ATCC 27853; assay type: functional
Candida albicans [14] = assay: Antifungal activity against Candida albicans ATCC 1003; assay type: functional
[15] = Antibacterial activity against Salmonella enterica ATCC 14028; assay type: functional
Listeria monocytogenes [16] = assay: Antibacterial activity against Listeria monocytogenes ATCC 19115; assay type: functional
[17] = Antifungal activity against fluconazole/itraconazole/voriconazole-resistant Candida albicans ATCC 64124; assay type: functional
Bacillus subtilis = assay: Antibacterial activity against Bacillus subtilis 168; assay type: functional; details: subsp. subtilis str. 168
Klebsiella pneumoniae = assay: Antibacterial activity against Klebsiella pneumoniae ATCC 27736; assay type: functional
Enterococcus [18] = assay: Ratio of MIC for vancomycin-resistant Enterococcus after and before 15 serial passages at 0.5 times MIC; assay type: functional; summary of the method: as §2
Candida albicans [19] = assay: Ratio of MIC for Candida albicans ATCC 10231 after and before 13 serial passages at 0.5 times MIC; assay type: functional
Pseudomonas aeruginosa [20] = assay: Ratio of MIC for Pseudomonas aeruginosa ATCC 27853 after and before 15 serial passages at 0.5 times MIC; assay type: functional; summary of the method: as §2
Candida albicans [21] = assay: Induction of intracellular ROS production in Candida albicans ATCC 10231 at 1 to 2 times MIC after 1 hr by DCFH-DA probe based fluorescence microscopic analysis; assay type: functional, cell-based
Summary of the method: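 C. albicans ATCC 10231 was exposed for 1 h at 35 °C, with untreated cells as negative control and 1 mM H2O2 as positive control. Cells were then stained with DCFH-DA (20 μg/mL), and intracellular ROS was read by fluorescence microscopy.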

Listeria monocytogenes [22] = assay: Antibacterial activity against Listeria monocytogenes ATCC 19115 at 0.5 times MIC after […] serial passages; assay type: functional; summary of the method: as §2
Enterococcus [23] = assay: Antibacterial activity against vancomycin-resistant Enterococcus at 0.5 times MIC after […] serial passages; assay type: functional; summary of the method: as §2

| Structure (SMILES) | MIC (Enterococcus [1]) | MIC [2] | MIC (Enterobacter cloacae) | MIC [3] | MIC [4] | MIC [5] | MIC [6] | IC50 [8] | MIC (Acinetobacter baumannii) | MIC (Staphylococcus aureus [9]) | MIC [10] | IC50 [11] | MIC (Escherichia coli) | MIC (Pseudomonas aeruginosa [13]) | MIC (Candida albicans [14]) | MIC [15] | MIC (Listeria monocytogenes [16]) | MIC [17] | MIC (Bacillus subtilis) | MIC (Klebsiella pneumoniae) | other results |
| --- | --- | --- | --- | --- | --- | --- | --- | --- | --- | --- | --- | --- | --- | --- | --- | --- | --- | --- | --- | --- | --- |
| C/C(=N\NC(=N)N)c1ccc(CCc2ccc(/C(C)=N/NC(=N)N)cc2)cc1.Cl.Cl | 1 µM | 17.3 µM | > 500 µM | 34.6 µM | 69.3 µM | 17.3 µM | 8.6 µM | 2.9 µg/mL | > 500 µM | 1 to 2 µM | 1 µM | 1.8 µg/mL | > 500 µM | > 500 µM | 34.6 µM | > 500 µM | 1 µM | > 69.3 µM | > 500 µM | > 500 µM | fold change (FC) (Staphylococcus aureus [7]): 4 - 16; fold change (FC) (Listeria monocytogenes [12]): 8; fold change (FC) (Enterococcus [18]): 16 |
| Cl.N=C(N)N/N=C/c1ccc(-c2ccc(/C=N/Nc3ccc(Cl)cc3)cc2)cc1 | 3.9 µM | 18.3 µM | > 500 µM | 36.5 µM | 9.1 µM | 18.3 µM | 18.3 µM | 4.9 µg/mL | > 500 µM | 7.8 µM | 3.9 µM | 6 µg/mL | > 500 µM | > 500 µM | 9.1 µM | > 500 µM | 3.9 µM | 36.5 µM | > 500 µM | > 500 µM | – |
| C/C(=N\NC(=N)N)c1ccc2c(c1)Cc1cc(/C(C)=N/NC(=N)N)ccc1-2.Cl.Cl | – | 4.6 µM | 500 µM | 4.6 µM | 2.3 µM | 2.3 to 4.6 µM | 2.3 µM | 2.5 µg/mL | 500 µM | 1 to 2 µM | – | 1.8 µg/mL | 500 µM | 1 to 2 µM | 2.3 µM | 3.9 µM | < 0.5 µM | 2.3 µM | 7.8 µM | 31.3 to 62.5 µM | fold change (FC) (Staphylococcus aureus [7]): 1; fold change (FC) (Listeria monocytogenes [12]): 1; fold change (FC) (Candida albicans [19]): 2; fold change (FC) (Pseudomonas aeruginosa [20]): 1; Activity (Candida albicans [21]): Active; fold change (FC) (Enterococcus [18]): 1 |
| Cl.N=C(N)N/N=C/c1ccc(-c2ccc(/C=N/Nc3ccccc3Br)cc2)cc1 | 2 µM | 8.3 µM | > 500 µM | 8.3 µM | 8.3 µM | 4.1 µM | 8.3 µM | 6.7 µg/mL | > 500 µM | 2 µM | 3.9 µM | 3.4 µg/mL | > 500 µM | > 500 µM | 4.1 µM | > 500 µM | 2 µM | 8.3 µM | > 500 µM | > 500 µM | – |
| C/C(=N\NC(=N)N)c1ccc(-c2ccc(/C(C)=N/NC(=N)N)cc2)cc1.Cl.Cl | > 500 µM | 9.2 µM | 125 µM | > 73.9 µM | 9.2 µM | 4.7 to 9.2 µM | 4.7 µM | 6.3 µg/mL | > 500 µM | > 500 µM | > 500 µM | 1.7 µg/mL | 62.5 µM | 2 µM | 18.4 µM | > 500 µM | > 500 µM | 4.7 µM | > 500 µM | 15.6 µM | – |
| C/C(=N\NC(=N)N)c1ccc(Cc2ccc(/C(C)=N/NC(=N)N)cc2)cc1.Cl.Cl | 2 µM | 17.8 µM | > 500 µM | 17.8 µM | 17.8 µM | 17.8 µM | 8.9 µM | 4.3 µg/mL | > 500 µM | 3.9 µM | 2 µM | 2.9 µg/mL | > 500 µM | > 500 µM | 17.8 µM | > 500 µM | 3.9 µM | 17.8 µM | > 500 µM | > 500 µM | – |
| Cl.N=C(N)N/N=C/c1ccc(-c2ccc(/C=N/Nc3ccccc3Cl)cc2)cc1 | – | 4.6 µM | > 500 µM | 9.2 µM | 4.6 µM | 4.6 µM | 4.6 µM | 2.8 µg/mL | > 500 µM | – | 3.9 µM | 2.3 µg/mL | > 500 µM | > 500 µM | 4.6 µM | > 500 µM | 1 to 2 µM | 9.2 µM | > 500 µM | > 500 µM | Activity (Listeria monocytogenes [22]): Active; Activity (Enterococcus [23]): Active; Activity (Candida albicans [21]): Active |
| C/C(=N\NC(=N)N)c1cccc(/C(C)=N/NC(=N)N)c1.Cl.Cl | 125 µM | > 90.1 µM | > 500 µM | 90.1 µM | 90.1 µM | > 90.1 µM | 22.5 µM | 31.2 µg/mL | > 500 µM | > 500 µM | 15.6 µM | 33 µg/mL | > 500 µM | 500 µM | > 90.1 µM | 62.5 to 250 µM | 250 µM | > 90.1 µM | 250 µM | > 500 µM | – |

From ChEMBL document CHEMBL3871280, “Bis(N-amidinohydrazones) and N-(amidino)-N'-aryl-bishydrazones: New classes of antibacterial/antifungal agents” (Bioorg Med Chem, 2017)
